CASP6 VEID inh: human caspase-6 inhibitors, primary screen, biochemical, VEID-R110 fluorescence, single point, set 2; P55212; purified caspase-6, Z-VEID-R110 cleavage fluorescence; inhibition, % at 12.5 µM; 350,000 tested, 0.53% active;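 active = mean inhibition across replicates at least about 35%, with every replicate also reaching that limit, limit read from the data; inconclusive = only one of the two criteria met; inactive = neither criterion met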
Target sequence (P55212 24-179 limits assumed): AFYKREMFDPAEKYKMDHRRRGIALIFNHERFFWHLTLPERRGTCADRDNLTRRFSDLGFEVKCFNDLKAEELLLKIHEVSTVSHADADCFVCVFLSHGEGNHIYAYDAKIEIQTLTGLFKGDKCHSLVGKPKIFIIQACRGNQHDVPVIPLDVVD
Target sequence (P55212 194-293 limits assumed): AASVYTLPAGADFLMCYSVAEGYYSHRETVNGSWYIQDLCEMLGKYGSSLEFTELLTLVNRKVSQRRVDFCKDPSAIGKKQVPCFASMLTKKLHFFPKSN
MITF act: activators of MITF-driven TRPM1 promoter reporter, primary screen, cell-based, SK-MEL-5, luciferase, single point; activation, % at 12.5 µM; 300,000 tested, 0.75% active; SK-MEL-5 TRPM1-promoter luciferase, 24 h; % of positive control, neutral wells = 0;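 active = mean activation of at least 80% with every replicate also reaching 80%; inconclusive = mean reaches 80% but some replicate falls short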
Xi reactivation: activators of inactive X chromosome reactivation, primary screen, imaging, XiGFP fibroblasts, GFP high-content imaging, set 2 | XiGFP mouse fibroblasts, % GFP-positive cells imaging, 3 d; cells co-treated with 5-aza-dC sensitizer; scaled so ellipticine positive control = 100% | activation, % at 7.58 µM | 360,000 tested, 0.055% active | AID 743238, 2013;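 active = mean normalized replicate activation at least 10% and every replicate at or above 10%; inconclusive = only one of the two criteria met; inactive = mean below 10% and not all replicates reach 10%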
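System: 68-5-11 XiGFP fibroblast line; Timing: 3 days compound exposure; Compound dosing: one concentration, pinned; Benchmarks: positive control ellipticine, 6 µM final; Buffer or medium: DMEM containing 5-aza-dC.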
NSD2 inh: NSD2 histone methyltransferase inhibitors, primary screen, biochemical, AlphaScreen, single concentration, set 2; Histone-lysine N-methyltransferase NSD2 (Homo sapiens), O96028; NSD2 peptide methylation, 120 min; inhibition, % at 12.5 µM; 310,000 tested, 0.54% active; AID 743445, 2014; in the data active = inhibition above about 50%
Wnt bcat act: Wnt/beta-catenin pathway activators, primary screen, cell-based, plate reader, single point. Wnt/beta-catenin reporter cell assay, activator. activation, % at 9.35 µM. 300,000 tested, 1.2% active; in the data active = activation above about 30%, passing the limit was not always enough; inconclusive = no clear call, values can overlap the other calls
esBAF inh: Bmi1 luciferase reporter increase in mESCs, primary screen, esBAF inhibitor project, mouse ES cells, Bmi1 luciferase knock-in, single point | AID 602393, 2012 | reporter increase, % at 12.5 µM | 350,000 tested, 2% active | 24 h; 100% = twice the neutral-well signal; in the data active = activation above about 40%; inconclusive = no clear call, values can overlap the other calls;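 also: a rise in the Bmi1 reporter signal indicates esBAF inhibition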
Numbers stand for hits; . = inactive; ? = inconclusive; / = not tested or not shown. Only some compounds are listed: those with a hit (about 3% of all), similar ones and a draw of the others.

SMILES	CASP6 VEID inh	MITF act	Xi reactivation	NSD2 inh	Wnt bcat act	esBAF inh
O=C(Nc1ccc(N2CCOCC2)nc1)c1ccccc1Cl	.	.	.	.	.	45
Cn1ncc([N+](=O)[O-])c1C(=O)Nc1ccc(-c2nc3ccccc3[nH]2)cc1	/	.	/	.	/	55.6
O=C(O)c1ccc(-c2ccc(/C=C3\NC(=O)N(Cc4ccc(Cl)cc4)C3=O)o2)cc1Cl	64.6	.	.	128.9	.	.
C[C@@H]1CN([C@H](C)CO)S(=O)(=O)c2ccc(-c3cncnc3)cc2O[C@@H]1CN(C)C(=O)Cc1ccccc1	.	/	.	/	/	.
C(/C=C/c1ccccn1)=C\c1ccccc1	.	.	.	.	42	/
COc1ccc(-c2cn(CC[C@H]3CC[C@H](NC(=O)CCN4CCCCC4)[C@@H](CO)O3)nn2)cc1	.	/	.	/	/	.
O=C(O)c1ccc(NC2=C/C(=N/S(=O)(=O)c3ccccc3)c3ccccc3C2=O)cc1	99.0	.	.	/	.	/
N#CC(C#N)=c1ccc2c(c1)N1C3=C(CCCC3)CC3CCCCC31N=2 (centres undefined)	/	.	/	55	/	.
Cc1ccccc1C(=O)Nc1cccc(-c2ccc(N3CCOCC3)nn2)c1	.	.	.	.	.	60
C#CCn1c(=NC(=O)c2cccs2)sc2cccc(OCC)c21	.	.	.	/	.	.
COc1cc(C=O)ccc1OCc1ccc(Cl)nc1	.	.	.	.	38	63
CC(C)CNC(=O)C1(C)CCCN1C(=O)c1cc2ccccc2s1 (centres undefined)	.	/	.	.	.	.
CC1CCN(C(=O)CSc2nc3ccccc3s2)CC1	/	.	/	.	42.0	.
Cc1cccc(OCC(=O)Nc2sc3c(c2C#N)CCC3)c1	.	.	/	.	.	84.3
CCCC#Cc1ccc2c(c1)O[C@H](CN(C)Cc1cccnc1)[C@H](C)CN([C@@H](C)CO)S2(=O)=O	.	/	.	/	/	.
Cc1cc(=O)oc2cc(NC(=O)c3cc(F)ccc3F)ccc12	.	.	.	.	43.8	53.0
O=[N+]([O-])c1ccccc1/C=N/NC1=NCCN1	.	.	.	.	.	/
C[C@H]1CN([C@@H](C)CO)C(=O)c2cc(NC(=O)Cc3ccccc3)ccc2O[C@H]1CN(C)S(=O)(=O)c1ccc(Cl)cc1	.	/	.	/	/	.
CC(C)(C)c1ccc(NC(=O)c2ccc(=O)[nH]n2)cc1	.	97	.	.	33	.
CCC(=O)Nc1ccc(NC(=O)c2ccc3c(c2)OCO3)cc1	/	.	/	.	/	.
CO[C@H]1CN(C)C(=O)c2cc(NC(=O)C3CC3)ccc2OC[C@@H](C)N(C(=O)c2ccccc2F)C[C@H]1C	.	/	.	/	/	.
CN(C)c1ccc(-c2[nH][nH]c(=O)c2NC(=O)c2ccccn2)cc1	98.9	/	.	/	.	.
C/C(=N/NC(=O)c1ccoc1C)C12CC3CC(CC(C3)C1)C2	/	.	/	.	/	56.6
O=c1c2ccccc2sc2ccc(NCCCN3CCOCC3)cc12	.	.	.	/	.	.
COc1cccc(-c2cc(C(=O)NCCc3ccccc3)no2)c1	/	.	/	.	/	.
SMILES	CASP6 VEID inh	MITF act	Xi reactivation	NSD2 inh	Wnt bcat act	esBAF inh
CC(O)CN(CC(C)O)c1ccc2c(c1)Cc1cc([N+](=O)[O-])ccc1-2 (centres undefined)	.	.	29.2	.	.	.
Cc1nc(NC(=O)C(Cl)Cl)sc1C(=O)N(C)C	/	.	12	.	.	/
COc1ccccc1Nc1ccc2c(O)cc(S(=O)(=O)O)cc2c1	87.6	.	.	109.9	.	/
COCc1ccc(C(=O)N(C)CC2CCCN(CCc3ccc(OC)cc3)C2)o1 (centres undefined)	.	.	.	.	.	50
CCCc1ccc2oc(C(=O)N3CCC[C@H]3CO)c(C)c2c1	.	.	.	.	.	57
CCC(SC1=Nc2ccccc2C2=NC(CC(C)C)C(=O)N12)C(=O)Nc1ccc2c(c1)OCO2 (centres undefined)	/	.	/	.	.	51
Cc1c2cnn(CC(=O)O)c(=O)c2c(C)n1Cc1ccccc1	.	/	.	/	.	.
O=C(Cc1ccc(Br)cc1)N1CCCCCC1	/	/	/	.	/	56.8
Cc1nn(-c2ccccc2C(=O)O)c(=O)c2ccccc12	/	.	/	/	.	.
CCCC#Cc1cnc2c(c1)C(=O)N([C@@H](C)CO)C[C@@H](C)[C@@H](CN(C)C(=O)NC1CCCC1)O2	.	/	.	/	/	.
CCOC(=O)c1c(C)[nH]c(C(=O)OCc2ccc(F)cc2)c1C	.	.	.	.	.	49.2
c1cncc(-c2noc(-c3cccc4ccccc34)n2)c1	.	.	/	.	.	58
CCOC(=O)c1[nH]c(C)c(C(=O)OC)c1C	.	.	.	.	.	.
COc1ccc(-c2ccc(SCC(=O)N3CC(=O)Nc4ccccc43)nn2)cc1	.	.	.	.	.	49
CNC[C@H]1Oc2ncc(C#CC3(O)CCCC3)cc2C(=O)N([C@H](C)CO)C[C@H]1C	.	/	.	/	/	.
Nc1ncccc1OCc1ccc(Cl)c(Cl)c1	.	/	.	.	47	/
O=C(c1cc(-c2cccc(O)c2)on1)N1CCCCCC1	.	93.3	.	.	37.1	.
Cc1ccc(CONC(=O)c2ccc(Cl)cc2)cc1	.	.	.	.	34	.
CCOC(=O)C1=C(CSc2nc(-c3ccccc3)ccc2C#N)OC(N)=C(C#N)C1c1ccccc1 (centres undefined)	/	.	/	.	.	?
CNC(=O)C[C@@H]1CC[C@H]2[C@H](COc3ccc(NC(=O)c4cc(C)on4)cc3C(=O)N2C)O1	/	/	.	/	/	.
CC(=O)Nc1cccc(-n2nnc(SCC(=O)c3ccccc3)n2)c1	.	/	.	.	60	.
CNCCc1ccccn1	.	.	.	/	.	.
CC(C)NC(=O)Nc1cccc2c1O[C@@H](CN(C)C(=O)OC(C)(C)C)[C@@H](C)CN(C)C2=O	/	/	.	/	/	/
CN1CCc2c(sc3nc(SCC(=O)NCc4ccco4)n(-c4ccccc4)c(=O)c23)C1	.	.	.	.	.	70
CN1c2ccc(-c3ccc(F)cc3)cc2[C@@H]2[C@@H](CCN2C(=O)c2ccncc2)[C@@H]1CO	/	/	.	/	/	.
Cc1cccc(-n2nc(C)cc2N)c1	/	.	/	.	/	.
O=C(C[C@@H]1C=C[C@@H](NC(=O)C2CCOCC2)[C@H](CO)O1)Nc1ccccc1	.	/	.	/	/	/
CCCC#Cc1cnc2c(c1)C(=O)N([C@@H](C)CO)C[C@H](C)[C@@H](CN(C)C(=O)NCCC)O2	.	/	.	/	/	.
C[C@@H]1CN([C@@H](C)CO)C(=O)Cc2cc(NC(=O)Cc3ccccc3)ccc2O[C@@H]1CN(C)S(=O)(=O)c1ccc(F)cc1	.	/	.	/	/	.
O=C(O)c1cccc2cccc(-c3c4ccc(=O)c(O)c-4oc4c(O)c(O)ccc34)c12	99	.	.	/	.	/

Assay outcomes (PubChem BioAssay)
